Data set [1] concerns the target Serine/threonine-protein kinase SBK1 (Homo sapiens) (UniProt Q52WX2). The data set can be described thus: Binding affinity to wild-type human partial length SBK1 (P23 to P348 residues) expressed in mammalian expression system assessed as residual binding level at 1 uM by Kinomescan method relative to control.
The target of data set [2] is Serine/threonine-protein kinase Nek2 (Homo sapiens) (UniProt P51955). The data set can be described thus: Binding affinity to wild-type human partial length NEK2 (M1 to K309 residues) expressed in bacterial expression system assessed as residual binding level at 1 uM by Kinomescan method relative to control.
Data set [3] has as its target Serine/threonine-protein kinase NLK (Homo sapiens) (UniProt Q9UBE8). The data set can be described thus: Binding affinity to wild-type human full length NLK (M13 to E527 residues) expressed in bacterial expression system assessed as residual binding level at 1 uM by Kinomescan method relative to control. In short, it runs like this:
(§1)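 Single-point kinome-wide KINOMEscan binding panel, test compound at 1 μM, run by the provider's standard protocol.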

The target in data set [4] is Cyclin-dependent kinase 5 (Homo sapiens) (UniProt Q00535). The data set can be described thus: Binding affinity to wild-type human full length CDK5 (M1 to P292 residues) expressed in bacterial expression system assessed as residual binding level at 1 uM by Kinomescan method relative to control.
Data set [5] addresses Epithelial discoidin domain-containing receptor 1 (Homo sapiens) (UniProt Q08345). The data set can be described thus: Binding affinity to wild-type human partial length DDR1 (R565 to V876 residues) expressed in bacterial expression system assessed as residual binding level at 1 uM by Kinomescan method relative to control.
In data set [6] the target is Serine/threonine-protein kinase TAO3 (Homo sapiens) (UniProt Q9H2K8). As to the kind of experiment: Binding affinity to wild-type human partial length TAOK3 (M1 to T316 residues) expressed in mammalian expression system assessed as residual binding level at 1 uM by Kinomescan method relative to control.
In data set [7] the test system is Mast/stem cell growth factor receptor Kit (Homo sapiens), P10721 [A829P]. As to the kind of experiment: Binding affinity to human partial length KIT A829P mutant (I571 to D952 residues) expressed in mammalian expression system assessed as residual binding level at 1 uM by Kinomescan method relative to control. The procedure, abridged:
(§2)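 Kinome-wide selectivity panel run by the KINOMEscan method, with the test compound at a single concentration of 1 μM. Wild-type and mutant kinases were profiled in the same screen.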

In data set [8] the target is Rho-associated protein kinase 2 (Homo sapiens) (UniProt O75116). The data set can be described thus: Binding affinity to wild-type human partial length ROCK2 (M1 to T431 residues) expressed in mammalian expression system assessed as residual binding level at 1 uM by Kinomescan method relative to control.
In data set [9] the target is Receptor-type tyrosine-protein kinase FLT3 (Homo sapiens) (UniProt P36888). The data set can be described thus: Binding affinity to wild-type human partial length autoinhibited FLT3 (H564 to Y969 residues) expressed in mammalian expression system assessed as residual binding level at 1 uM by Kinomescan method relative to control.
In data set [10] the target is G protein-coupled receptor kinase 4 (Homo sapiens) (UniProt P32298). As to the kind of experiment: Binding affinity to wild-type human full length GRK4 (M1 to C578 residues) expressed in bacterial expression system assessed as residual binding level at 1 uM by Kinomescan method relative to control.
The target in data set [11] is Myosin light chain kinase family member 4 (Homo sapiens) (UniProt Q86YV6). The data set can be described thus: Binding affinity to wild-type human partial length MYLK4 (V79 to S380 residues) expressed in bacterial expression system assessed as residual binding level at 1 uM by Kinomescan method relative to control.
Data set [12] in a line: Drug uptake in mouse plasma at 10 mg/kg, po after 2 hrs. The data set is classed as ADME, organism-based.
The target of data set [13] is Protein-tyrosine kinase 6 (Homo sapiens) (UniProt Q13882). As to the kind of experiment: Binding affinity to wild-type human partial length BRK (L166 to T451 residues) expressed in bacterial expression system assessed as residual binding level at 1 uM by Kinomescan method relative to control.
The target in data set [14] is Serine/threonine-protein kinase D1 (Homo sapiens) (UniProt Q15139). As to the kind of experiment: Binding affinity to wild-type human partial length PRKD1 (G551 to E870 residues) expressed in bacterial expression system assessed as residual binding level at 1 uM by Kinomescan method relative to control.
The test system of data set [15] is Receptor-type tyrosine-protein kinase FLT3 (Homo sapiens), P36888 [R834Q]. The data set can be described thus: Binding affinity to human partial length FLT3 R834Q mutant (V592 to Y969 residues) expressed in mammalian expression system assessed as residual binding level at 1 uM by Kinomescan method relative to control. The procedure, abridged: as §2
In data set [16] the target is Myosin light chain kinase, smooth muscle (Homo sapiens) (UniProt Q15746). The data set can be described thus: Binding affinity to wild-type human full length MYLK (M854 to E1845 residues) expressed in mammalian expression system assessed as residual binding level at 1 uM by Kinomescan method relative to control. In short, it runs like this: as §1
In data set [17] the target is Ribosomal protein S6 kinase alpha-2 (Homo sapiens) (UniProt Q15349). The data set can be described thus: Binding affinity to wild-type human partial length N-terminal RSK3 kinase domain 1 (M1 to Q385 residues) expressed in bacterial expression system assessed as residual binding level at 1 uM by Kinomescan method relative to control.
The target in data set [18] is Serine/threonine-protein kinase MRCK gamma (Homo sapiens) (UniProt Q6DT37). As to the kind of experiment: Binding affinity to wild-type human partial length DMPK2 (S46 to S408 residues) expressed in bacterial expression system assessed as residual binding level at 1 uM by Kinomescan method relative to control.
For data set [19], the target named is Mitogen-activated protein kinase 9 (Homo sapiens) (UniProt P45984). The data set can be described thus: Binding affinity to wild-type human full length JNK2 (M1 to Q382 residues) expressed in mammalian expression system assessed as residual binding level at 1 uM by Kinomescan method relative to control. In short, it runs like this: as §1
The target of data set [20] is Phosphatidylinositol 4,5-bisphosphate 3-kinase catalytic subunit beta isoform (Homo sapiens) (UniProt P42338). The data set can be described thus: Binding affinity to wild-type human partial length PIK3CB (P118 to S1070 residues) expressed in mammalian expression system assessed as residual binding level at 1 uM by Kinomescan method relative to control.
The target in data set [21] is Serine/threonine-protein kinase WNK4 (Homo sapiens) (UniProt Q96J92). As to the kind of experiment: Binding affinity to wild-type human partial length WNK4 (A31 to D461 residues) expressed in mammalian expression system assessed as residual binding level at 1 uM by Kinomescan method relative to control.
Data set [22] deals with Serine/threonine-protein kinase MAK (Homo sapiens) (UniProt P20794). As to the kind of experiment: Binding affinity to wild-type human partial length MAK (M1 to P314 residues) expressed in bacterial expression system assessed as residual binding level at 1 uM by Kinomescan method relative to control.
Data set [23] concerns the target Ribosomal protein S6 kinase alpha-2 (Homo sapiens) (UniProt Q15349). As to the kind of experiment: Binding affinity to wild-type human partial length C-terminal RSK3 kinase domain 2 (V403 to K700 residues) expressed in bacterial expression system assessed as residual binding level at 1 uM by Kinomescan method relative to control.
Data set [24] concerns the target Ephrin type-B receptor 2 (Homo sapiens) (UniProt P29323). As to the kind of experiment: Binding affinity to wild-type human partial length EPHB2 (I597 to L902 residues) expressed in bacterial expression system assessed as residual binding level at 1 uM by Kinomescan method relative to control.

Sequence of Ribosomal protein S6 kinase alpha-2 (Homo sapiens) (Q15349 whole entry, the tested form may be a part): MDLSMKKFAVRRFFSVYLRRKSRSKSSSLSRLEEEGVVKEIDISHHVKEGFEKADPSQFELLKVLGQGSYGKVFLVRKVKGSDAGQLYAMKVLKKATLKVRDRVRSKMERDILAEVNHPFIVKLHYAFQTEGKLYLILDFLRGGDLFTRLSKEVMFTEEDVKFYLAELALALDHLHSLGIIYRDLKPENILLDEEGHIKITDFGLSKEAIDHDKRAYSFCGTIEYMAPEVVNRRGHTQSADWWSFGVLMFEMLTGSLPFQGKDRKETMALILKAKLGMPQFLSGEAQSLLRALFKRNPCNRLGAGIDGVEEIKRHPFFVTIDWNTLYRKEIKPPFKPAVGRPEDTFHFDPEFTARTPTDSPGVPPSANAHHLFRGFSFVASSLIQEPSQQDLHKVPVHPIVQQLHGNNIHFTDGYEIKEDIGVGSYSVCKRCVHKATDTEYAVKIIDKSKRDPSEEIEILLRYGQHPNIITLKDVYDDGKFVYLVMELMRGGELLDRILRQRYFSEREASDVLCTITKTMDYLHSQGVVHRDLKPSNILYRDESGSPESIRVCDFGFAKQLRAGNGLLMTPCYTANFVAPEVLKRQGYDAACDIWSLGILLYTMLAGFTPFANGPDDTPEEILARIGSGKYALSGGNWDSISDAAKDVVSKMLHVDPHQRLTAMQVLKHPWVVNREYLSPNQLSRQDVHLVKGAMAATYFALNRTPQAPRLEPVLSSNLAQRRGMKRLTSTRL
Sequence of Mitogen-activated protein kinase 9 (Homo sapiens) (P45984 whole entry, looked up, the tested form may be a part, canonical isoform): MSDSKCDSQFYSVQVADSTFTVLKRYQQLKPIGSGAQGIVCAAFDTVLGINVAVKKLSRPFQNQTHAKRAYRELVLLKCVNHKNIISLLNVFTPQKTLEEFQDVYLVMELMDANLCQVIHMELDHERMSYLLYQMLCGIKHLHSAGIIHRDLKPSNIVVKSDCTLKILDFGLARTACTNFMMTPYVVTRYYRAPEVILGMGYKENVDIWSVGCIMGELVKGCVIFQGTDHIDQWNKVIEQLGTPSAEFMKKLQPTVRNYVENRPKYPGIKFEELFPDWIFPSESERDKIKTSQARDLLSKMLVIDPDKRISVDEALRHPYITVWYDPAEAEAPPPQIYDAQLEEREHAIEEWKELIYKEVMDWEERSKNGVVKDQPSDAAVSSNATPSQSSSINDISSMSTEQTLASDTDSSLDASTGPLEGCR
Sequence of Rho-associated protein kinase 2 (Homo sapiens) (O75116 whole entry, looked up, the tested form may be a part): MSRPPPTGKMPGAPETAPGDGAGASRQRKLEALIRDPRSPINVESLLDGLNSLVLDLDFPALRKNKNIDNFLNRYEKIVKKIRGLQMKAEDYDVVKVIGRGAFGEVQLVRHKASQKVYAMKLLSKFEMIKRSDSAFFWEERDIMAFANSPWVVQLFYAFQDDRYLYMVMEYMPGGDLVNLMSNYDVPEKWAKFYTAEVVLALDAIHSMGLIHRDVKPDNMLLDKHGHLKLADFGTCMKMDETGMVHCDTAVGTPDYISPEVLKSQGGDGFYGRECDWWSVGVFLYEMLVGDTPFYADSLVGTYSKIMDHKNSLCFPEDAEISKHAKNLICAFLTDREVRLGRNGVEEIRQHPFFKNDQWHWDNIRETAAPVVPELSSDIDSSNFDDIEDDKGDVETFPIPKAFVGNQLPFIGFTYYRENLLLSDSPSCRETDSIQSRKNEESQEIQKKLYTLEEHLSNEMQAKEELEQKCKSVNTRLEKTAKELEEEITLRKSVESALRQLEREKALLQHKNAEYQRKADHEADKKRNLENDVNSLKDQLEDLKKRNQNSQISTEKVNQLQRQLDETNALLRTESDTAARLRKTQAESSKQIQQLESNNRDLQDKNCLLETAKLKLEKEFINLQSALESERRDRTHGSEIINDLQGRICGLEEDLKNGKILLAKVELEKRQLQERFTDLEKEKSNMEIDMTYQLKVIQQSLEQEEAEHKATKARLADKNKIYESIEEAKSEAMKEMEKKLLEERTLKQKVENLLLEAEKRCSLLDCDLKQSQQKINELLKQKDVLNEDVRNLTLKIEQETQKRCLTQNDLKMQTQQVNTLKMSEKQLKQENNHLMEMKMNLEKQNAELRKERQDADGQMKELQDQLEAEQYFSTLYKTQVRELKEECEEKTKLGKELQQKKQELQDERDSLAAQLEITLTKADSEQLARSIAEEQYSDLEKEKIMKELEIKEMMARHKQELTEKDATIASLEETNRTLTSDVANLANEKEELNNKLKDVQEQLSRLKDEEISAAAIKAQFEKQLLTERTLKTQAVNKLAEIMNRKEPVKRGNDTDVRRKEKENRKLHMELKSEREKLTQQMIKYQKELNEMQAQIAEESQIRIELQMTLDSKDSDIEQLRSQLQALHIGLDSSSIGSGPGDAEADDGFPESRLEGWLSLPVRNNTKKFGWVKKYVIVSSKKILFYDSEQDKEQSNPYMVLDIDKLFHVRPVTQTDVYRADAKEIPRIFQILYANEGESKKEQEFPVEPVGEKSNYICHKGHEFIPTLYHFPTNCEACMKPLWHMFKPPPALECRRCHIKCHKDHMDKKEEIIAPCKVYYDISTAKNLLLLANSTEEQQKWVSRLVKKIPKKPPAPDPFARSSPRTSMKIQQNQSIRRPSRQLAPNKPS
Sequence of Serine/threonine-protein kinase Nek2 (Homo sapiens) (P51955 whole entry, the tested form may be a part): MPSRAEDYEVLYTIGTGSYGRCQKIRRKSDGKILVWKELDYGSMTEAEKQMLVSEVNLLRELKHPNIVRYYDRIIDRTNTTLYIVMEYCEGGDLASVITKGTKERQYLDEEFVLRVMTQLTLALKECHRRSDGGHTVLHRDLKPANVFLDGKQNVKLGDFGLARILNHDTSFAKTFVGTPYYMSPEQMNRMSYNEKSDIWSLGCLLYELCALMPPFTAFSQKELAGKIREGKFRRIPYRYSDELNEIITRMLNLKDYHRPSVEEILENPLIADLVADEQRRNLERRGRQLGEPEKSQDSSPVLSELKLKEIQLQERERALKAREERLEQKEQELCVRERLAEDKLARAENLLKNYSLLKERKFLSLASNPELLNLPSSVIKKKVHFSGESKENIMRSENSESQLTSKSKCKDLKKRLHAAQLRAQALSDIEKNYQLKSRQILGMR
Sequence of Ephrin type-B receptor 2 (Homo sapiens) (P29323 whole entry, the tested form may be a part): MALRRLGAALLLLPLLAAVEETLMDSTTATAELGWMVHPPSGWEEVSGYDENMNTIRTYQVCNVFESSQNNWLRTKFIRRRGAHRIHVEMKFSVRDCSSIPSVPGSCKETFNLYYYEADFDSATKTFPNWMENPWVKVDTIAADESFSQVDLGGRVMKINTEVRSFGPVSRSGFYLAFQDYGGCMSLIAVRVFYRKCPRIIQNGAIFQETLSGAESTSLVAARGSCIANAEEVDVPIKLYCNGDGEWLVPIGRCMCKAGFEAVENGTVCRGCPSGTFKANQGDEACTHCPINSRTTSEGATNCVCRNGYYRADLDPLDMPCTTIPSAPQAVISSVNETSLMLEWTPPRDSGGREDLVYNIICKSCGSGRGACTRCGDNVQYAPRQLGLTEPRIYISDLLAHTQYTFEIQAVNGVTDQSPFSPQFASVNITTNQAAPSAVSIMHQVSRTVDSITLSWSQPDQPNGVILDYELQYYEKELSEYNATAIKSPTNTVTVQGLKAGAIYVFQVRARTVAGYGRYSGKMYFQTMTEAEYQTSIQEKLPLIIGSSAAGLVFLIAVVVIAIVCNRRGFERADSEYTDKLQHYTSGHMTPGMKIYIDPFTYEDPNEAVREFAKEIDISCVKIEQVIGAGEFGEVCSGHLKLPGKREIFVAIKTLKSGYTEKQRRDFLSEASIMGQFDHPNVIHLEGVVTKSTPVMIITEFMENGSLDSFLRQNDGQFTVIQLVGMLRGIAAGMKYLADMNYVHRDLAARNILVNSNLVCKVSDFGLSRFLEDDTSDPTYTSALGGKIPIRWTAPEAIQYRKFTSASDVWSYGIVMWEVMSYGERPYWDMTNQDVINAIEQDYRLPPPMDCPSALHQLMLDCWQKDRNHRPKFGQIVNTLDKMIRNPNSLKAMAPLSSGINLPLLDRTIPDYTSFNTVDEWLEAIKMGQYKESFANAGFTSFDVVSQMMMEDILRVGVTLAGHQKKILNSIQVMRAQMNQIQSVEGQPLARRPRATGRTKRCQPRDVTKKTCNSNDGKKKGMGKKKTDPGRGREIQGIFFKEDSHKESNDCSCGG
Sequence of Serine/threonine-protein kinase D1 (Homo sapiens) (Q15139 whole entry, the tested form may be a part): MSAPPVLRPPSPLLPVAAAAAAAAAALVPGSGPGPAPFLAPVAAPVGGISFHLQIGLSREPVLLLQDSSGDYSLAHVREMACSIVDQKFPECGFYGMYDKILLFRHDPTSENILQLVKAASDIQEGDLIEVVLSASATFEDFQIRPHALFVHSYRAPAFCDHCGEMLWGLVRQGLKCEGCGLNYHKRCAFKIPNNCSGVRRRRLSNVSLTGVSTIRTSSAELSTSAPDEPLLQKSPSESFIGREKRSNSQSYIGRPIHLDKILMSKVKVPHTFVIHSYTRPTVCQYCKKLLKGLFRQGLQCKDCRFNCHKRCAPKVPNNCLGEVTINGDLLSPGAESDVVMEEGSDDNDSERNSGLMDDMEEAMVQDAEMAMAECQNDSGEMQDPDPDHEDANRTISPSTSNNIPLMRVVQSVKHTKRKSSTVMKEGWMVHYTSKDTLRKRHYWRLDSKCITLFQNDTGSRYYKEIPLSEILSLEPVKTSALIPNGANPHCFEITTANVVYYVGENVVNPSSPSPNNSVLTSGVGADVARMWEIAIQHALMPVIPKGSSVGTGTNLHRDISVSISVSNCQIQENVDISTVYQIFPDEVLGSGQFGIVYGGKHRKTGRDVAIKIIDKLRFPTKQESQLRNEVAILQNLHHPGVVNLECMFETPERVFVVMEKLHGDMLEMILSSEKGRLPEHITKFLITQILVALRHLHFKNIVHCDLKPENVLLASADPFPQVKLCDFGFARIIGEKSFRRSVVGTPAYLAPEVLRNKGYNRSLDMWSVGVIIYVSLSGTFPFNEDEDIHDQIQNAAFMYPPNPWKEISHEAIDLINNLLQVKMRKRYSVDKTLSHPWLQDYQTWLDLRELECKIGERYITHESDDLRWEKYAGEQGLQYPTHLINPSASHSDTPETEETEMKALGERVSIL

Turning to `C=CC(=O)Nc1cc(Nc2ncc(Cl)c(Nc3ccccc3S(=O)(=O)C(C)C)n2)c(OC)cc1N(C)CCN(C)C`, the Activity in data set [1] worked out at 1.9%; in data set [2], 83%; in data set [3], 55%; in data set [4], 85%; in data set [5], 16%; in data set [6], 0.15%. Further, the Activity worked out at 45% in data set [7]; 96% in data set [8]; 85% in data set [9]; 91% in data set [10]; 98% in data set [11]; 0.4% in data set [13]. Also, the Activity came to 1.2% in data set [14]; 26% in data set [15]; 1.3% in data set [16]; 5.6% in data set [17]; 91% in [18]; 68% in [19]. The Activity in data set [20] stood at 100%; in [21] it was 94%; in [22], 100%; in data set [23], 27%; in data set [24] it was 61%. Besides, the concentration at 2 h in data set [12] stood at 150 nM.

The values are drawn from ChEMBL document CHEMBL4382192, “Discovery of a potent dual ALK and EGFR T790M inhibitor” (Eur J Med Chem, 2017).
